Published values collected from several papers.
Lines come from different studies, so protocols differ.
Target: Tyrosine-protein kinase SYK (SYK, Homo sapiens, UniProt P43405)

Structure (SMILES)	test	conditions	remaining binding
CN(c1nccc(-c2cnn3ncccc23)n1)C1CC1	binding	1 µM	100%
Cc1cnc(Nc2ccc(C(=O)N3CCC(N4CCCC4)CC3)cc2)nc1-c1cc2ccccc2s1	binding, competition with immobilised ligand	1 µM	7.7%
CNC(=O)[C@@H]1CC[C@@H](n2c(-c3ccc4cnccc4c3)nc3ccc(C(=O)NCc4cccc(C(N)=O)c4)cc32)C1	binding, competition with immobilised ligand	1 µM	99%
Cc1cc(-n2nc(Cc3cc(F)cc(C(F)(F)F)c3)nc2C)ccc1C(N)=O	cell-free assay, competition with immobilised ligand	1 µM	87%
CN(C)c1nccc(-c2cnc3ncccn23)n1	binding	1 µM	78%
O=C(Nc1cccnn1)N1CCC(=Cc2cccc(Oc3ccc(C(F)(F)F)cn3)c2)CC1	cell-free assay, competition with immobilised ligand	1 µM	100%
N[C@@H]1CCN(c2nccc(-c3cnn4ncccc34)n2)C1	binding	1 µM	100%
O=C(c1ccc(Nc2ncc(Cl)c(-c3ccc(Cl)s3)n2)cc1)N1CCC(N2CCCC2)CC1	binding, competition with immobilised ligand	1 µM	43%
Nc1ncc2c(n1)-c1c([nH]c3ccc(C#CC4CC4)cc13)CCCC2	binding, competition with immobilised ligand	1 µM	100%
O=c1nc(-c2ccccn2)sc2ccccc12	cell-free assay, competition with immobilised ligand	1 µM	97%
O=C(NCCCN1CCOCC1)c1ccc(Nc2nccc(-c3cc4ccccc4s3)n2)cc1	binding, competition with immobilised ligand	1 µM	17%
CN(C)c1ncc(F)c(-c2cnn3ncccc23)n1	binding	1 µM	76%
CO[C@H]1CC[C@H](CNc2ccc(S(=O)(=O)NC(=O)c3ccc(N4CCN(CC5=C(c6ccc(Cl)cc6)CC(C)(C)CC5)CC4)cc3Oc3cnc4[nH]ccc4c3)cc2[N+](=O)[O-])CC1	cell-free assay, competition with immobilised ligand	1 µM	62%
c1cncc(-c2cccc(Nc3nccc(NC4CCCCC4)n3)c2)c1	binding, competition with immobilised ligand	10 µM	16%
C[C@@H]1CN(c2cc(-c3n[nH]c4ccc(OC5(C)CC5)cc34)ncn2)C[C@H](C)O1	cell-free assay, competition with immobilised ligand	0.1 µM	96%
C[C@H]1CCN(c2nccc(-c3cnn4ncccc34)n2)C1	binding	1 µM	82%
CCN1CCN(Cc2ccc(C(=O)Nc3ccc(C)c(Oc4ccc5c(c4)CC(=O)N5)c3)cc2C(F)(F)F)CC1	binding, competition with immobilised ligand	1 µM	100%
CSc1cccnc1N1CCN(Cc2nc3ccccc3[nH]2)CC1	cell-free assay, competition with immobilised ligand	1 µM	100%
CN(C)c1nccc(-c2cnn3ncccc23)n1	binding	1 µM	100%
O=C(Nc1c[nH]nc1C(=O)NC1CCNCC1)c1cc(F)cc(F)c1	binding, competition with immobilised ligand	1 µM	100%
